For data set [1], the system named is HUVEC. Put plainly: Antagonist activity at VEGFR in human HUVEC grown in serum deprived medium assessed as inhibition of VEGF165-induced ERK1/2 phosphorylation at 12.5 nM after 24 hrs by Western blot analysis. Type of data set: functional, cell-based. The gist of the method: (§1)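 Whole-cell lysates (25 μg) were run on 12% SDS-PAGE and immunoblotted for phospho-ERK1/2 and phospho-RB. Total ERK1/2, RB and GAPDH were the loading controls. Read-out was ECL.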

Data set [2] concerns A-375. The data set can be described thus: Antitumor activity against human A375 cells xenografted in athymic nude-Foxn1 nu/nu mouse assessed as tumor growth inhibition at 200 nM intratumorally administered for 15 days measured after 15 days relative to acetyl-KQMYLELGYATIKWL-amide. Type of data set: functional. The gist of the method:
(§2)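 A375 cells (5 × 10^6 in 150 μL Hanks' solution) were injected subcutaneously on the back of 6-week-old female athymic nude-Foxn1nu/nu mice. After one week, mice were randomized (10/group) to PBS (100 μL) or peptide (200 nM), given intratumorally twice weekly. Tumours were measured by caliper and volume was calculated as V = (ab²)/2. Groups were compared by ANOVA.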

The test system of data set [3] is HUVEC. Put plainly: Induction of apoptosis in human HUVEC grown in serum deprived medium at 12.5 nM after 24 hrs by annexin V/fluorescein isothiocyanate-based flow cytometry. Type of data set: functional, cell-based.
The nature of data set [4]: Half life of the compound. Type of data set: physicochemical. The gist of the method:
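Peptide was diluted to a final 0.5 mg/mL in 25% (v:v) pooled human male AB serum at 37 C. Aliquots were taken at 0, 15, 30, 60, 90 and 120 min and at 24 h, centrifuged at 4 C and diluted to 0.1 mg/mL. Remaining intact peptide was quantified by RP-HPLC on a C18 column with 38–48% CH3CN (0.1% TFA) elution.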

The nature of data set [5]: Antiangiogenic activity against VEGF165-induced CD1 nude mouse endothelial cells at 200 nM after 21 days by FITC-based fluorescence microscopy.
Data set [6] concerns A-375. Put plainly: Antitumor activity against human A375 cells xenografted in athymic nude-Foxn1 nu/nu mouse assessed as inhibition of tumor angiogenesis measuring CD31 expression at 200 nM intratumorally administered for 7 days by immunohistochemical analysis. Type of data set: functional. In outline: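 Tumours from A375 xenografts in nude mice, treated intratumorally with peptide (200 nM) or PBS twice weekly, were excised after 1 week. They were formalin-fixed and cut into 5 μm paraffin sections. Sections were stained for CD31 by avidin-biotin peroxidase with diaminobenzidine and counterstained with hematoxylin.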
(In general: Xenograft models place foreign cells or tissue in a host animal.)

For data set [7], the system named is HUVEC. The data set can be described thus: Induction of apoptosis in human HUVEC grown in serum deprived medium assessed as caspase 3 activity at 12.5 to 50 nM after 8 hrs by spectrofluorometry. Type of data set: functional, cell-based. In outline:
(§3)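 Lysates of serum-deprived HUVECs (2 × 10^4 cells) were prepared in 50 mM Hepes, 1 mM DTT, 0.1 mM EDTA, 0.1% NP-40 and 0.1% CHAPS. Protein (20 μg) was incubated with 20 μM Ac-DEVD-AMC at 37 C for 3 h. Released AMC was read by spectrofluorometry at 380 nm excitation and 440 nm emission.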

For data set [8], the system named is HUVEC. Put plainly: Antagonist activity at VEGFR in human HUVEC grown in serum deprived medium assessed as inhibition of VEGF165-induced ERK1/2 phosphorylation at 50 nM after 24 hrs by Western blot analysis. Type of data set: functional, cell-based. In outline: as §1
On the technique in general: Immunoblotting shows a protein as a band on a membrane.

The test system of data set [9] is A-375. The data set can be described thus: Antitumor activity against human A375 cells xenografted in athymic nude-Foxn1 nu/nu mouse assessed as tumor growth inhibition at 200 nM intratumorally administered for 15 days measured after 15 days relative to untreated control. Type of data set: functional. The gist of the method:
as §2

The test system of data set [10] is HUVEC. The data set can be described thus: Inhibition of VEGF165-induced cell proliferation in human HUVEC grown in serum deprived medium at 12.5 to 50 nM after 24 hrs relative to acetyl-KQMYLELGYATIKWL-amide. Type of data set: functional. In outline: (§4)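 HUVECs were seeded at 1200 cells/well and switched after 24 h to EBM-2 with 0.1% heparin and 0.1% BSA. They were treated with peptide, with or without VEGF165 (25 ng/mL), for 24 or 48 h at 37 C. DNA content was measured with CyQUANT NF reagent (1 h, 37 C) at 485 nm excitation. Quadruplicate samples were used, and values were expressed as percentage of proliferating cells.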

The subject of data set [11] is HUVEC. Put plainly: Antagonist activity at VEGFR in human HUVEC grown in serum deprived medium assessed as inhibition of VEGF165-induced RB phosphorylation at 50 nM after 15-30 mins by Western blot analysis. Type of data set: functional, cell-based.
The subject of data set [12] is HUVEC. The data set can be described thus: Binding affinity to VEGFR in human HUVEC grown in serum deprived medium using fluorescein-labeled compound at 50 to 5000 nM after 5 mins by flow cytometry. Type of data set: cell-based. The gist of the method:
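HUVECs (3 × 10^4/100 μL) were suspended in EBM-2 with 0.1% heparin and 0.1% BSA. They were incubated for 5 min at 4 C in the dark with fluorescein-labelled peptide (50, 500, 5000 nM). For competition, 500 nM labelled peptide was used with VEGF165 (0.05, 5, 500 nM). Cells were washed, resuspended in PBS and analysed by flow cytometry. A PE-conjugated anti-β-1 integrin antibody (1:100) was the technical control.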
On the technique in general: In flow cytometry, cells or beads pass a laser one at a time.

Data set [13] relates to HUVEC. The data set can be described thus: Antagonist activity at VEGFR in human HUVEC grown in serum deprived medium assessed as inhibition of VEGF165-induced RB phosphorylation at 50 nM after 15-30 mins by Western blot analysis.
The test system of data set [14] is HUVEC. Put plainly: Inhibition of VEGF165-induced cell proliferation in human HUVEC grown in serum deprived medium at 12.5 to 50 nM after 48 hrs. Type of data set: functional. In outline: as §4
The test system of data set [15] is HUVEC. Put plainly: Antagonist activity at VEGFR in human HUVEC grown in serum deprived medium assessed as inhibition of VEGF165-induced AKT phosphorylation at 50 nM after 15-30 mins by Western blot analysis. Type of data set: functional, cell-based. The gist of the method:
(§5)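 Serum-starved HUVECs in EBM-2 with 0.1% heparin and 0.1% BSA were treated at 37 C for 15 and 30 min with peptide, with or without VEGF165 (25 ng/mL). Total lysates (25 μg) were run on 12% SDS-PAGE and blotted for phospho-ERK1/2 and phospho-AKT. Total ERK1/2, AKT and GAPDH served as loading controls. Detection was by HRP secondary antibody and ECL.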

In data set [16] the test system is HUVEC. The data set can be described thus: Antagonist activity at VEGFR in human HUVEC grown in serum deprived medium assessed as inhibition of VEGF165-induced ERK1/2 phosphorylation at 50 nM after 15-30 mins by Western blot analysis. Type of data set: functional, cell-based. The gist of the method:
as §5

The test system of another data set is Endothelial cell. The data set can be described thus: Antiangiogenic activity against VEGF165-induced CD1 nude mouse endothelial cells at 200 nM after 21 days by FITC-based fluorescence microscopy.
In data set [17] the test system is HUVEC. Put plainly: Induction of apoptosis in human HUVEC grown in serum deprived medium assessed as caspase 3 activity at 50 nM after 8 hrs by spectrofluorometry. Type of data set: functional, cell-based. In outline: as §3
The subject of data set [18] is HUVEC. The data set can be described thus: Inhibition of VEGF165-induced cell proliferation in human HUVEC grown in serum deprived medium at 50 nM after 24 hrs. Type of data set: functional, cell-based. The gist of the method: as §4
Data set [19] concerns HUVEC. Put plainly: Inhibition of VEGF165 induced cell proliferation in human HUVEC grown in serum deprived medium at 50 nM after 48 hrs. Type of data set: functional, cell-based. The gist of the method:
as §4

SMILES strings stand for the structures. Activity calls are given as the source filed them. No cut-off for these calls is given here. Residues, ends and D or L forms follow the SMILES beside them.

This is an account of results in ChEMBL document CHEMBL2151010, “Characterization of a designed vascular endothelial growth factor receptor antagonist helical peptide with antiangiogenic activity in vivo” (J Med Chem, 2011).

As a reminder, the half-life is how long it takes for the measured level to halve. Low readings indicate fast loss, high ones slow loss. For `CC[C@H](C)[C@H](NC(=O)CNC(=O)[C@H](CCCCN)NC(=O)[C@H](Cc1ccc(O)cc1)NC(=O)[C@H](C)NC(=O)[C@H](CC(C)C)NC(=O)[C@H](CCC(N)=O)NC(=O)[C@H](Cc1ccc(O)cc1)NC(=O)[C@H](CC(C)C)NC(=O)[C@H](CCC(=O)O)NC(=O)[C@H](CCSC)NC(=O)[C@H](Cc1c[nH]c2ccccc12)NC(=O)[C@@H](NC(=O)[C@H](CC(C)C)NC(=O)[C@H](CCCCN)NC(C)=O)[C@@H](C)O)C(N)=O` (Ac-KLTWMELYQLAYKGI-NH2), the inhibition result with HUVEC [1], in the data set with HUVEC [8], in the data set with HUVEC [11], in the data set on HUVEC [13], in the data set on HUVEC [15] and in the data set with HUVEC [16] was “Active” throughout. Besides, the TGI with A-375 [2] worked out at 47%; in the data set on A-375 [9] it was 36%. The outcome in the data set with HUVEC [3], in the data set with HUVEC [7] and with HUVEC [12] was Active. This compound also displayed a half-life in [4] of 1.5 h. For the same compound, the Activity in data set [5] stood at 85%. For the same compound, the “inhibition (INH)” value in the data set on A-375 [6] is listed as 50%; in the data set with HUVEC [10] it was 40%; in the data set with HUVEC [14], greater than 85%.

As to `CC[C@H](C)[C@H](NC(=O)[C@@H](NC(=O)[C@H](C)NC(=O)[C@H](Cc1ccc(O)cc1)NC(=O)CNC(=O)[C@H](CC(C)C)NC(=O)[C@H](CCC(=O)O)NC(=O)[C@H](CC(C)C)NC(=O)[C@H](Cc1ccc(O)cc1)NC(=O)[C@H](CCSC)NC(=O)[C@H](CCC(N)=O)NC(=O)[C@H](CCCCN)NC(C)=O)[C@@H](C)O)C(=O)N[C@@H](CCCCN)C(=O)N[C@@H](Cc1c[nH]c2ccccc12)C(=O)N[C@@H](CC(C)C)C(N)=O` (Ac-KQMYLELGYATIKWL-NH2), the result with HUVEC [3], in the data set on Endothelial cell, in the data set with HUVEC [17] and in the data set with HUVEC [12] was inactive. Moreover, the TGI result in the data set with A-375 [9] was “inactive”. The inhibition result in the data set with HUVEC [18], in the data set on HUVEC [15], in the data set on HUVEC [16] and with HUVEC [19] was “inactive” throughout.
